Measurements published in article PMC9233141 (ChemMedChem, 2022).

Tests used:
PKN3 [1] = target: T1, PKN3 (Homo sapiens, UniProt Q6P5Z2); assay: split-luciferase binding assay
ACVR1 = settings: read-out: ACVR1 Kd; DiscoverX profiling; cited from earlier work
NLK = settings: read-out: Kd NLK; DiscoverX KinomeSCAN, prior annotation of PKIS2; cited from earlier work
[2] = tested on: kinases in lysates of SUM159 cells; assay: MIB-MS kinome profiling; assay type: binding; settings: 1 μM; for kinases on which activity was detected: threshold 5-fold change
GAK [3] = settings: read-out: GAK activity in cells IC50; GAK NanoBRET; cited from earlier work
PKN3 [4] = target: T1, PKN3; assay: PKN3 NanoBRET in-cell target engagement; assay type: cell-based
In short: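 Full-length PKN3 with N-terminal NanoLuc (Gly-Ser-Ser-Gly linker) transiently expressed in HEK-293 cells for 20-30 hr at 37°C/5% CO2. Cells in Opti-MEM at 2 x 10^4/well are equilibrated 2 h with tracer K-5 (1000 nM final) and test compound. NanoBRET substrate and extracellular NanoLuc inhibitor are added, and donor/acceptor luminescence is read. IC50 comes from a variable-slope fit, normalised to controls when needed.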

GAK [5] = assay: GAK FRET binding; settings: compared to 14
GAK [6] = assay: GAK NanoBRET; assay type: cell-based; settings: NanoBRET GAK vs PKN3
human kinome = settings: at 1 μM, across the human kinome; cited from earlier work
[7] = PKN3 IC50, SLCA assay (n=2), 8-point dose response

T1 sequence (Q6P5Z2 whole entry): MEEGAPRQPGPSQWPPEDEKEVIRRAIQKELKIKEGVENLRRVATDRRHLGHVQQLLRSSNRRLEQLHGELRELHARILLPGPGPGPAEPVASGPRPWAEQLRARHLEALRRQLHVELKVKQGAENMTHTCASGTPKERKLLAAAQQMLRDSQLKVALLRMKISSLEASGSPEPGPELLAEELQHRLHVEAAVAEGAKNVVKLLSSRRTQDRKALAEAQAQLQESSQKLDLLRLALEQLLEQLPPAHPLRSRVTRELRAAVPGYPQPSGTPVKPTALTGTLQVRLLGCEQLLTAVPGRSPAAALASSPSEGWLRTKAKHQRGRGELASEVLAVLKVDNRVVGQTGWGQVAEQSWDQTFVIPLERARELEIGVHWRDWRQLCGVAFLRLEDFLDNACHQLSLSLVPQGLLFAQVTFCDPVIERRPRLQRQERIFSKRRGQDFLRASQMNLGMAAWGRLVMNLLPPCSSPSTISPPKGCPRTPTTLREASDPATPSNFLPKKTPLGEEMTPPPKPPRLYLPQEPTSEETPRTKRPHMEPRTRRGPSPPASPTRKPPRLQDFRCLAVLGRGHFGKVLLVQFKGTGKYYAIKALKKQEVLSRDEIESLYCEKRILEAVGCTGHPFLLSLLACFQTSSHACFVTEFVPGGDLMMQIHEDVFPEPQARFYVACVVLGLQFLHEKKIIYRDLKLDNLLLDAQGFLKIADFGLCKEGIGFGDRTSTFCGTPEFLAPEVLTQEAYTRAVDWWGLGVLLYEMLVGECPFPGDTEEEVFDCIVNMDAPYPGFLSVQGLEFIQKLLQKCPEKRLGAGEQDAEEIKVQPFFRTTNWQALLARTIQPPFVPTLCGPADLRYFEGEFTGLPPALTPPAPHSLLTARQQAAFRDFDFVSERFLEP

In the case of `CS(=O)(=O)CCNCc1ccc(-c2ccc3ncnc(Nc4ccc(OCc5cccc(F)c5)c(Cl)c4)c3c2)o1` [Lapatinib], the IC50 (PKN3 [1]; [7]) is reported as 5900 nM and the “PKN3 binding, in words” value (PKN3 [1]; SLCA assay) is reported as “moderate activity”.

In the case of `CNC(=O)CN1CCC(Oc2cc3c(Nc4cccc(Cl)c4F)ncnc3cc2OC)CC1` [Sapitinib], the IC50 (PKN3 [1]; [7]) is reported as 44000 nM.

In the case of `COc1cc2nccc(Oc3ccc(NC(=O)C4(C(=O)Nc5ccc(F)cc5)CC4)cc3)c2cc1OC` [Cabozantinib], the IC50 (PKN3 [1]; [7]) is reported as 42000 nM.

For `COc1cc(Nc2ccnc3ccc(C(F)(F)F)cc23)cc(OC)c1OC` [Compound 2], the Kd (ACVR1) is listed as 220 nM, the Kd (NLK) is listed as < 1000 nM and the kinome profile [2] is listed as “narrow spectrum”. The “kinases on which activity was detected” value [2] was “GAK and RIPK2”.

`COc1cc2c(Nc3ccc(Br)cc3F)ncnc2cc1OCC1CCN(C)CC1` [Vandetanib] gave an IC50 (PKN3 [1]; [7]) of 540 nM.

In the case of `COc1cc(Nc2ccnc3cc(I)ccc23)cc(OC)c1OC` [Compound 16, 7-iodo-N-(3,4,5-trimethoxyphenyl)quinolin-4-amine], the IC50 (GAK [3]) is listed as 74 nM, the IC50 (PKN3 [4]) is listed as 1300 nM and the “drop off in activity from cell free SLCA assay to NanoBRET” value (PKN3 [4]; PKN3) is listed as ~100 fold. The kinome profile [2] was “narrow spectrum”, the “kinases on which activity was detected” value [2] was “PKN3, NLK, GAK, AVCR1 and RIPK2” and the “decrease in GAK activity” value (GAK [5]) was 3 fold. The “more potent on GAK than PKN3 in cells” value (GAK [6]) was 17 fold.

For `COc1cc(Nc2ccnc3cc(-c4ccncc4)ccc23)cc(OC)c1OC` [Compound 3], the IC50 (PKN3 [1]; PKN3 IC50, SLCA assay) is listed as 9 nM and the “number of kinases inhibited >90%” value (human kinome) is listed as > 18 kinases.

In the case of `COc1cc2c(Nc3ccc(Cl)c(Cl)c3F)ncnc2cc1OC[C@@H]1C[C@@H]2CN(C)C[C@@H]2C1` [Tesevatinib], the IC50 (PKN3 [1]; [7]) is reported as 240 nM.
